# Measurements published in PMC5968455 (Cancer cell, 2016).
# Key:
# [1] = tested on: patient-derived GBM neural stem cells (GNS); assay: Proliferation assay, dose-response series; format: cell-based, human; details: for selectivity toward GNS and NS compared with fibroblasts: IC50 of BJ/IC50 of any NS or GNS with the lowest IC50, dose series 0.39–50 µM; for IC50: read-out: potency (IC50) toward GNS, panel of six GNS lines
# DRD4 receptor = molecular target: T1, DRD4 receptor (Homo sapiens, UniProt P21917); assay: Block of forskolin-induced cAMP response by DRD4 agonist; format: cell-based; details: G362 cells, pretreatment 30 µM, then forskolin 30 µM
# T1 sequence (P21917 1-419): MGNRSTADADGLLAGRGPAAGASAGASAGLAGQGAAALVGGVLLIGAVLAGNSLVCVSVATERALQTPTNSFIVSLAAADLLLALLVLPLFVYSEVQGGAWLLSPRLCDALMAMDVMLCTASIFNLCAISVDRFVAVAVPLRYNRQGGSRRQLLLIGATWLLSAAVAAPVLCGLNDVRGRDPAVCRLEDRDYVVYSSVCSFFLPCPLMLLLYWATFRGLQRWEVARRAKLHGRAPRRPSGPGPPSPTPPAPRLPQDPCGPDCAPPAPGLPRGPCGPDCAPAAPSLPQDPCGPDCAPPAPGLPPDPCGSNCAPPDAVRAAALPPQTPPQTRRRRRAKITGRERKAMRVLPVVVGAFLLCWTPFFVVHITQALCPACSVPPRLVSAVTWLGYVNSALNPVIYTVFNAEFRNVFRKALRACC
# adenylate cyclase = assay: Forskolin-induced cAMP response in GNS; format: cell-based, human; details: G362 cells, forskolin 30 µM
# Method in brief: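 G362 GNS cells were stimulated with forskolin (30 µM) to activate adenylate cyclase. Forskolin was given alone or after pretreatment with a DRD4-selective agonist (30 µM). cAMP level was expressed as fold change versus control; n = 3, mean ± SEM.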
# GNS (G411 and G362) = assay: Flow cytometric cell-cycle analysis of DNA content; format: cell-based, human
# Method in brief: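 GNS lines G411 and G362 were grown as adherent monolayers in serum-free medium. They were exposed to test compounds (DRD4 antagonists) at 10 µM or 25 µM, alongside DMSO control, for 48 hr. DNA-content cell-cycle distribution was then analysed.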
# G362 = assay: Combination index with TMZ; format: cell-based, human; details: in combination with TMZ
# Method in brief: (§1)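 Patient-derived glioblastoma stem cell (GNS) cultures were exposed to temozolomide combined with a test compound (DRD4 antagonist). The combination index (CI) was calculated and plotted against fraction affected (Fa) to judge the interaction.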
# [2] = tested on: normal human NS lines (hf5205 and hf6539); assay: Neuronal differentiation of normal NS; format: cell-based; details: with sequential withdrawal of EGF and FGF; VGlut1 expression
# GNS (G362 and G411) = assay: LC3B+ puncta immunofluorescence; format: cell-based, human; details: 48 hr; L-741,742 10 µM, PNU 96415E 25 µM
# Method in brief: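 Adherent, serum-free GNS cultures (G362, G411) were exposed for 48 hr to test compounds (DRD4 antagonists) at 10 µM or 25 µM, or DMSO. LC3B was immunostained, and cells with large LC3B+ puncta were counted (>200 cells per group). Results are the fraction of cells; n = 3, mean ± SEM, unpaired one-tailed t test.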
# G481 = assay: Combination index with TMZ; format: cell-based, human; details: in combination with TMZ
# Method in brief: as §1
# [3] = tested on: G362 cells injected intracranially; assay: Intracranial G362 xenograft survival in NSG mice; format: in vivo, mouse
# [4] = tested on: subcutaneous implanted tumor (G362); assay: Subcutaneous GNS xenograft in NSG mice; format: in vivo, mouse; details: 20 mg/kg intraperitoneally; for reduction of average tumor weight at the endpoint: 5 days on, 2 days off, vs vehicle
# [5] = tested on: non-NS control cells (BJ, Daoy, U-2 OS, C8-D1A); assay: Proliferation assay in non-NS control cell lines; format: cell-based; details: highest concentration tested 50 µM
# GNS, NS and BJ lines = assay: Primary screen of neuroactive compounds, growth inhibition; format: cell-based, human; details: 5 µM, 5 days; hit = greater than 20% growth inhibition vs DMSO
# Method in brief: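 A 680-compound neuroactive library was screened at 5 µM for 5 days against three human GNS lines, two neural stem cell (NS) lines and BJ fibroblasts. GNS and NS lines were grown as adherent serum-free monolayers. Growth inhibition was calculated relative to DMSO control; a primary hit caused >20% inhibition.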
molecule,measurement,setting,value
CCC(Oc1ccc(Cl)cc1)C(=O)OC1CC2CCC(C1)N2C (racemic) [(±)-tropanyl-2-(4-chlorophenoxy)butanoate],selectivity toward GNS and NS compared with fibroblasts,[1],more than 8 fold
Cc1cccc(NC(=O)CN2CCC(c3ccccn3)CC2)c1 [A412997],block of forskolin-induced cAMP response,DRD4 receptor,31.3%
"C=C[C@@]1(C)CC(=O)[C@]2(O)[C@@]3(C)[C@@H](O)CCC(C)(C)[C@@H]3[C@H](O)[C@H](OC(C)=O)[C@@]2(C)O1 [Forskolin, forskolin]",increase in cAMP concentration,adenylate cyclase,2.1 fold
"Cc1c(C2CCN(CCc3ccccc3)CC2)noc1-c1ccc(Cl)cc1 [L-741,742]",cell-cycle effect,GNS (G411 and G362),G0/G1 arrest
same,lowest combination index (CI) value,G362,0.29
same,neuronal differentiation of NS,[2],dramatically enhanced neuronal differentiation
same,cells showing large LC3B+ puncta,GNS (G362 and G411),more than 50%
same,lowest combination index (CI) value,G481,0.28
same,survival over control,"[3]; 25 mg/kg alone, treatment from 1 week after engraftment",modest but significant benefit in survival
same,survival compared with TMZ alone,[3]; 25 mg/kg combined with TMZ (25 or 12.5 mg/kg gavage),significantly improved survival
same,selectivity against GNS compared with NS,[1],8 fold
same,selectivity toward GNS and NS compared with fibroblasts,[1],more than 8 fold
same,IC50,[1],1.5 to 6.2 µM
same,tumor volume growth vs vehicle control,[4],much slower growth
same,reduction of average tumor weight at the endpoint,[4],40.9%
"Clc1ccc(N2CCN(Cc3c[nH]c4ncccc34)CC2)cc1 [L-745,870]",IC50,[1],3.1 to 6.2 µM
"Nc1ccc(CCN2CCN(c3cccc(C(F)(F)F)c3)CC2)cc1 [LY-165,163]",selectivity toward GNS and NS compared with fibroblasts,[1],more than 8 fold
CN1[C@@H]2CC[C@H]1C[C@@H](OC(=O)c1cc(Cl)cc(Cl)c1)C2 [MDL-72222],selectivity toward GNS and NS compared with fibroblasts,[1],more than 8 fold
"CCN(CC)CCOc1ccc(Cc2ccccc2)cc1 [N,N-diethyl-2-(4-(phenylmethyl)phenoxy) ethanamine]",selectivity toward GNS and NS compared with fibroblasts,[1],more than 8 fold
O=C(NOC[C@H](O)CO)c1ccc(F)c(F)c1Nc1ccc(I)cc1F [PD 0325901],cell-cycle effect,GNS (G411 and G362),G0/G1 arrest
Cl.Cl.Fc1ccc(N2CCN(CCC3OCCc4ccccc43)CC2)cc1 (stereo not shown) [PNU 96415E],cell-cycle effect,GNS (G411 and G362),G0/G1 arrest
same,lowest combination index (CI) value,G362,0.56
same,cells showing large LC3B+ puncta,GNS (G362 and G411),more than 50%
same,lowest combination index (CI) value,G481,0.32
same,sensitivity of non-NS control cells,[5],not sensitive even at the highest concentration tested
same,selectivity against GNS compared with NS,[1],8 fold
same,selectivity toward GNS and NS compared with fibroblasts,[1],more than 8 fold
same,IC50,[1],6.25 µM
same,tumor volume growth vs vehicle control,[4],much slower growth
same,reduction of average tumor weight at the endpoint,[4],44.3%
CCN(CC)CCCC(C)Nc1ccnc2cc(Cl)ccc12 (stereo not shown) [chloroquine],cell-cycle effect,GNS (G411 and G362),G0/G1 arrest
CC(C(O)c1ccc(O)cc1)N1CCC(Cc2ccccc2)CC1.CC(C(O)c1ccc(O)cc1)N1CCC(Cc2ccccc2)CC1.O=C(O)C(O)C(O)C(=O)O (stereo not shown) [ifenprodil tartrate],selectivity against GNS compared with NS,[1],8 fold
same,selectivity toward GNS and NS compared with fibroblasts,[1],more than 8 fold
CSc1ccc2c(c1)N(CCC1CCCCN1C)c1ccccc1S2 (stereo not shown) [thioridazine],primary screen result,"GNS, NS and BJ lines",hits
CN1CCN(CCCN2c3ccccc3Sc3ccc(C(F)(F)F)cc32)CC1 [trifluoperazine],primary screen result,"GNS, NS and BJ lines",hits
"Cc1cc(C)cc(C(=O)OC2CC3CCC(C2)N3C)c1 (stereo not shown) [tropanyl 3,5-dimethylbenzoate]",selectivity toward GNS and NS compared with fibroblasts,[1],more than 8 fold
PD 168568,IC50,[1],25 to 50 µM
